GAA850 FXN act: activators of GAA850 frataxin (FXN) promoter | activation, % at 6 µM | 0.56% of 360,000 active | HEK293 lucGAA850 FXN promoter luciferase reporter, 24 h; percent of 10 µM SAHA response;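 active means activation above the average of all compounds screened plus 3 SD, cutoff fixed separately per campaign, cut at about 7.5% in these data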;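 further: 0% = DMSO wells and 100% = 10 µM SAHA wells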
GASC-1 inh: blocks human GASC-1 demethylase activity; Q9H3R0; inhibition, % at 2.35 µM; 0.069% of 330,000 active; GST-JMJD2C(1-420) H3K9me3 demethylation, DELFIA europium; AID 2099;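 active means more than half of a compound's replicate wells show inhibition beyond 50%, single wells judged on their own value; inconclusive means some, but no more than half, of replicates pass 50% inhibition; inactive means no replicate passes 50% inhibition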;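 further: signal counts dimethyl H3K9 product captured on neutravidin plate; 0% = median of DMSO wells and 100% = 0.3 times that DMSO median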
SR-BI DiI inh: inhibitors of mouse SR-BI mediated HDL lipid uptake; 0.96% of 320,000 active; inhibition, % at 12.5 µM; Q61009; AID 488896; ldlA[mSR-BI] CHO cells, DiI-HDL uptake fluorescence, 3 h;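 active means mean replicate inhibition of at least 70% and a set share of replicates each scoring 70 or more; inconclusive means meets just one of the two criteria; inactive means fails both criteria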;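 further: 0% = median of neutral control wells and 100% = median of positive control wells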
AHR act: human AHR activation. P35869. AHR-responsive luciferase reporter cells, luminescence. activation, % at 5 µM. 2.5% of 320,000 active. AID 2796; in the data active means activation above about 47%;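 further: 0% = vehicle wells and 100% = reference agonist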
Target sequence (P35869 whole entry, looked up): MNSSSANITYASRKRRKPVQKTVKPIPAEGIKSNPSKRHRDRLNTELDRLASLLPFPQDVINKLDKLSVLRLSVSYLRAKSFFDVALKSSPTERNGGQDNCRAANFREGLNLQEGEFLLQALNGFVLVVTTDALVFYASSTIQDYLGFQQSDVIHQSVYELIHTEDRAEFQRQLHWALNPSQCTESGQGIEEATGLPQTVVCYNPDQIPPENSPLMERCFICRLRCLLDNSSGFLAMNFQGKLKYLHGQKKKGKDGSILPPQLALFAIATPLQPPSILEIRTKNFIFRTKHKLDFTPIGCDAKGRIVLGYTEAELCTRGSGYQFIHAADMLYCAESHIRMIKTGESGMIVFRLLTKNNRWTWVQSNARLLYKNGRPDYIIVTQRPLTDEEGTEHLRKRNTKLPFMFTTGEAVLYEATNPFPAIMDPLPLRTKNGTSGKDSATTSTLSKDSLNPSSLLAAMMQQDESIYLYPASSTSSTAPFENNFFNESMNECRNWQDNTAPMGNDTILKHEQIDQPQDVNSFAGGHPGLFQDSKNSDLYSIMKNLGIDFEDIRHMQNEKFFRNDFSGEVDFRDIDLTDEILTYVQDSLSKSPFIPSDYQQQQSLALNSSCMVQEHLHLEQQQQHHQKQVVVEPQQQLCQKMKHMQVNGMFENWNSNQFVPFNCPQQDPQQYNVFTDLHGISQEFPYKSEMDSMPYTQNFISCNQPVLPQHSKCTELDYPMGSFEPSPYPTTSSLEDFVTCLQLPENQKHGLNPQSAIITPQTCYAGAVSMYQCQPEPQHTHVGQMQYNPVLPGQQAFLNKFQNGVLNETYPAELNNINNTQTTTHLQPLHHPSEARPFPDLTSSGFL
SR-BI uptake up: SR-BI HDL lipid transfer activation; CHO ldlA[mSR-BI] cells, DiI-HDL uptake fluorescence, 3 h; 100 = double the neutral-control signal; 0.096% of 320,000 active; activation, % at 12.5 µM; AID 504775;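 active means mean replicate activation of at least 60% and every replicate at or above 60%; inconclusive means mean or all-replicate condition met, but not both; inactive means mean below 60% and not all replicates reaching 60%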;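 further: 0% = median plate neutral-control signal and 100% = twice that signal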
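Test system: SR-BI-overexpressing, LDLR-lacking CHO cells; Also added: labelled HDL, 10 µg/mL; Measured by: bottom-read cell fluorescence after medium removal, ex 550/em 595 nm; Timing: 3 h uptake period with compound, 37 °C; Buffer or medium: F12, 0.5% BSA, 25 mM HEPES; Doses: single compound concentration, delivered by pin transfer.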
AHR act cf: human AHR activation, confirmation; shares compounds with AHR act; human cells, AHR-responsive luciferase reporter, luminescence; activation, % at 9 µM; 87% of 2,300 active; in the data active means activation above about 49%;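 further: HepG2 hepatoma cells carrying a DRE-driven firefly luciferase reporter; 0% = vehicle wells and 100% = reference agonist wells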
PXR act counter: counter-screen for AHR activators: human PXR activators | activation, % at 11.6 µM | 88% of 2,300 active | cell-based PXR reporter, luciferase luminescence | shares compounds with AHR act; in the data active means activation above about 11%;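 further: human hepatoma DPX-2 cells expressing full-length human PXR; 0% = DMSO and 100% = reference agonist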
* hit, by the source's call; ? = inconclusive; . = not tested or not shown. Most compounds without a hit are left out; they make up all but 3.7% or so of the library.

SMILES | GAA850 FXN act | GASC-1 inh | SR-BI DiI inh | AHR act | SR-BI uptake up | AHR act cf | PXR act counter
Cc1ccc(N2CC(NC(=O)C(=O)c3c[nH]c4ccccc34)CC2=O)cc1C (stereo not given) | -1 | 5 | -11 | 7 | 11 | . | .
COc1ccccc1C1(CC(=O)N2CCCCC2)CCOC(C(C)C)C1 (stereo not given) | 6 | -1 | 27 | 1 | -27 | . | .
Cc1cccc(NC(=O)CCc2ccccc2)c1C | 1 | 12 | -10 | 1 | 10 | . | .
O=C1C=C(NC(=O)Nc2ccc(Cl)c(Cl)c2)CCC1 | 0 | 3 | 11 | 7 | -11 | . | .
Cc1c(C(=O)N(C)C)c2ccc(Cl)cc2n1O | 2 | -1 | -20 | 3 | 20 | . | .
Cc1cc(C)c(C#N)c(Nc2ccccc2)n1 | 2 | -5 | 23 | 28 | -23 | . | .
C(=N\NC1=Nc2cccc3cccc1c23)/c1ccccc1 | 7 | -5 | 18 | 28 | -18 | . | .
Cc1ccc(CNC(=O)C2CCN(C(=O)Nc3ccccc3)CC2)cc1 | 2 | 3 | 31 | 1 | -31 | . | .
COc1ccc(C(=O)N/N=C/c2ccccn2)cc1OC | 1 | -9 | 18 | 21 | -18 | . | .
Cc1ccc(-n2nc3c(=O)n(CC(=O)NCc4ccc(C)o4)nc(C)c3c2C)cc1 | 1 | -5 | 21 | -1 | -21 | . | .
CN(C(=O)c1ccc2nc(N)sc2c1)c1ccccc1 | 1 | 6 | 0 | 22 | 0 | . | .
Cn1cc(-c2nc3ccccc3[nH]2)c2ccccc21 | 0 | -23 | 22 | 138* | -22 | 122* | 64*
COc1ccccc1NC(=O)C(=N\O)/C(C)=N/O | 3 | 0 | -4 | 89* | 4 | 116* | 25*
COc1cccc(C(=O)Nc2ccc3c(c2)OCO3)c1OC | 2 | 15 | 5 | 103* | -5 | 54* | 70*
O=C(Nc1ccccc1N1CCOCC1)c1ccc2ccccc2c1 | 1 | -1 | 55 | 25 | -55 | . | .
COc1ccc([C@@H]2CC=C(C(=O)O)[C@H](c3ccc(Cl)cc3)N2S(=O)(=O)c2ccc(Cl)cc2)cc1 | 2 | 7 | -8 | 1 | 8 | . | .
CCc1nc2ccc(C(=O)NCCCN3CCCC3=O)cn2c1N(C)C(=O)COc1ccccc1 | 2 | . | . | . | . | . | .
Cn1cnc([N+](=O)[O-])c1Oc1cccc2ccccc12 | -2 | -16 | -17 | 82* | 17 | 82* | 21*
O=C(Nc1ccc(Br)cc1)N1CCc2ccccc2C1 | 6 | -8 | 22 | 98* | -22 | 156* | 55*
CNc1sc(C(=O)c2ccccc2F)c(N)c1-c1nc2ccccc2s1 | 1 | 6 | 57 | 90* | -57 | 88* | 48*
CSc1nc2cc(C)nn2c(-c2ccccc2)c1C#N | 3 | -18 | . | 1 | . | . | .
COc1ccc(CCNC(=O)CSC2=NS(=O)(=O)c3cc(F)ccc3N2)cc1OC | -1 | . | . | . | . | . | .
CCN1C(=O)[C@H]2[C@@H](c3ccc(C)cc3)N3C(=O)N(c4cccc(F)c4)C(=O)[C@@]3(C)[C@H]2C1=O | -1 | -1 | -45 | 0 | 45 | . | .
NC(=S)N/N=C/c1ccc(-c2cc(Cl)c(Cl)cc2Cl)o1 | 4 | 9 | 82* | 108* | -82 | 102* | 22*
c1ccc(-c2noc(CC3CCCCC3)n2)nc1 | 3 | 3 | -11 | 4 | 11 | . | .
SMILES | GAA850 FXN act | GASC-1 inh | SR-BI DiI inh | AHR act | SR-BI uptake up | AHR act cf | PXR act counter
COc1ccccc1NC(=O)c1ccccc1C(=O)Nc1ccccc1OC | -1 | -23 | 9 | -1 | -9 | . | .
CN(C)CCNC(=O)Cn1ccc2cc(S(=O)(=O)N3CCCCC3)ccc21 | 0 | -5 | -6 | 0 | 6 | . | .
COc1cc(OC)cc(-c2nc3ccccc3s2)c1 | 3 | -1 | 28 | 90* | -28 | 107* | 11*
Cn1c(SCC(=O)NCc2ccc(F)cc2)nc2c([nH]c3ccccc32)c1=O | . | -3 | . | 126* | . | 97* | 90*
Clc1ccc2[nH]c3c(N4CCC5(CC4)OCCO5)ncnc3c2c1 | . | 16 | . | 99* | . | 56* | 33*
COc1ccc(-c2cc(C)nc3c(-c4ccccc4)cnn23)cc1 | 2 | 6 | 42 | . | -42 | . | .
O=C(CN1CCCC1)Nc1sc2c(c1C(=O)Nc1ccc(Br)cc1)CCC2 | -1 | -4 | 4 | 79* | -4 | 104* | 52*
COc1cc(/C=N/NC(N)=O)cc(Br)c1OCc1ccccc1C | 4 | 0 | 4 | 26 | -4 | . | .
CNC(=O)c1ccccc1Nc1ccc(SC(F)F)cc1 | 3 | -4 | 30 | 113* | -30 | 97* | 23*
Cc1cccc(Nc2c([N+](=O)[O-])cc(C(=O)N3CC(=O)Nc4ccccc43)cc2[N+](=O)[O-])c1 | 2 | 11 | 82* | 3 | -82 | . | .
Oc1c(C(c2ccccc2)N2CCc3ccccc3C2)sc2ncnn12 (stereo not given) | 1 | -5 | . | 89* | . | 86* | 40*
Cc1nccc(-c2ccc(-n3cnc4ccccc43)cc2)n1 | -2 | 3 | 32 | 83* | -32 | 63* | .
Cc1ccc(Nc2ncccc2C(N)=O)cc1 | 5 | 2 | -4 | 151* | 4 | 133* | .
CNC(=O)c1cc2c(-c3ccccc3)nn(C)c2s1 | 1 | -22 | 35 | 99* | -35 | 114* | 24*
O=c1c2[nH]c3ccc(F)cc3c2ncn1CCCn1ccnc1 | -1 | 7 | -5 | 96* | 5 | 81* | 18*
Cc1cc(N2CCN(c3ccccc3)CC2)nc2ccccc12 | 2 | -13 | 2 | 125* | -2 | 106* | 20*
CC1(/[N+]([O-])=C\c2ccccc2F)CCCCC1=O (stereo not given) | 0 | ? | . | -1 | . | . | .
Cc1ccc(-c2nc(C(F)(F)F)cc(=O)[nH]2)cc1 | 1 | 26 | -13 | -1 | 13 | . | .
Nc1c(Cl)cc(-c2csc(NC(CO)c3nc4ccccc4n3CCOCCO)n2)cc1Cl (stereo not given) | 6 | -1 | 17 | 80* | -17 | 90* | 104*
O=C(COc1ccccc1F)Nc1ccc2c(c1)OCCO2 | -9 | -2 | . | -1 | . | . | .
Cc1ccc(/C=C/C(=O)c2ccccc(=O)c2O)c(C)c1 | -8 | -14 | -14 | 94* | 14 | 12 | 17*
Cc1cc(=O)[nH]c(-c2ccc(C(F)(F)F)cc2)n1 | 1 | 5 | -29 | 87* | 29 | 114* | 11*

Source: PubChem BioAssay
